The target in test [1] is T1, Tyrosine-protein phosphatase non-receptor type 1 (Homo sapiens, UniProt P18031).
T1 sequence (P18031 whole entry): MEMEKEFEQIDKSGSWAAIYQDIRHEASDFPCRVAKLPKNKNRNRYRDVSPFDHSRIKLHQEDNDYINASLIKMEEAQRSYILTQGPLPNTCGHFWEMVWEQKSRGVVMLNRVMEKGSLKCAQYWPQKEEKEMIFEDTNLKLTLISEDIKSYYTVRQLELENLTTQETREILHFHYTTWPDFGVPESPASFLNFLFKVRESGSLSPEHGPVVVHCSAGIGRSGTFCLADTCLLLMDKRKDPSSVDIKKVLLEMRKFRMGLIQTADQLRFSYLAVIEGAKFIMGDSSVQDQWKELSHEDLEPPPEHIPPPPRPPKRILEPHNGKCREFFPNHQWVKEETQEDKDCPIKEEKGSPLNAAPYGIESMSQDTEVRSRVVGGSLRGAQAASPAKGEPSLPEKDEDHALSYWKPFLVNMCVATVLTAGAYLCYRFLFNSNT
Description: Inhibition of PTP1B by pNPP hydrolase assay. The essentials:
(§1)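 Enzyme activity (PTP1B or TCPTP) was measured by hydrolysis of p-nitrophenyl phosphate (pNPP), with {4-[4-(4-oxalylphenoxymethyl)-benzyloxy]-phenyl}-oxo-acetic acid as the reference inhibitor. IC50 was derived by regression analysis and reported as mean ± SD of three replications.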

Test [2] concerns the target T2, Tyrosine-protein phosphatase non-receptor type 2 (Homo sapiens, UniProt P17706).
T2 sequence (P17706 whole entry): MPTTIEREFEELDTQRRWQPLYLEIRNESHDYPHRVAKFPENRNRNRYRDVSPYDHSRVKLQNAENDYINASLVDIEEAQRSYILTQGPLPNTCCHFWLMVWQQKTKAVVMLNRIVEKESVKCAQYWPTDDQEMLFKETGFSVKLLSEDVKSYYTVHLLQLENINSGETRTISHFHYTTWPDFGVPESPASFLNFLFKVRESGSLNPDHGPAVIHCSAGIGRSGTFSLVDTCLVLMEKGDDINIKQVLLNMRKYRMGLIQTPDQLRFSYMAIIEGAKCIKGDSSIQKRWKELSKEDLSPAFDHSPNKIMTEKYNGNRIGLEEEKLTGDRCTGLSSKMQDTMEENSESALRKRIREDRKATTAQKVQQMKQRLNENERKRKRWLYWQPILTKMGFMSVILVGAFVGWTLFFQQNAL
Description: Inhibition of TCPTP by pNPP hydrolase assay. The essentials:
as §1

The target in test [3] is T3, Tyrosine-protein phosphatase non-receptor type 1 (Homo sapiens) (UniProt P18031).
T3 sequence (whole entry): T1 sequence (P18031 whole entry)
Description: Inhibition of PTP1B at 20 uM by pNPP hydrolase assay.

The nature of test [4]: Selectivity ratio of IC50 for TCPTP to IC50 for PTP1B.
For test [5], the target named is T1, Tyrosine-protein phosphatase non-receptor type 1. Description: Inhibition of PTP1B. The essentials:
as §1

The IC50 is the concentration that inhibits the measured activity by half. A lower IC50 goes with greater potency in that assay. The term inhibition denotes the change of the read-out against control, counted positive when it falls. Higher therefore signals strong suppression.

Consider `CC(C)=C[C@@H]1C[C@](O)([C@H]2CC[C@@H]3[C@@H]2CC[C@H]2[C@@]3(C)CC[C@H]3C(C)(C)[C@@H](OC(=O)c4ccc([N+](=O)[O-])cc4)CC[C@]23C)C(=O)O1`, for which the IC50 in test [1] came to 1.42 µM; in test [2], 5.1 µM.

Turning to `COc1ccccc1C(=O)O[C@H]1CC[C@]2(C)[C@H]3CC[C@H]4[C@@H](CC[C@@H]4[C@@]4(O)C[C@@H](C=C(C)C)OC4=O)[C@]3(C)CC[C@H]2C1(C)C`, the results for the IC50 in test [1] and in test [2] were 1.9 µM and 4.05 µM, respectively.

Regarding `CC(C)=C[C@@H]1C[C@](O)([C@H]2CC[C@@H]3[C@@H]2CC[C@H]2[C@@]3(C)CC[C@H]3C(C)(C)[C@@H](C(=O)c4ccccc4)CC[C@]23C)C(=O)O1`, the IC50 in test [1] was determined as 2.75 µM; in test [2] it was 4.15 µM.

As to `CC(C)=C[C@@H]1C[C@](O)([C@H]2CC[C@@H]3[C@@H]2CC[C@H]2[C@@]3(C)CC[C@H]3C(C)(C)[C@@H](OC(=O)c4cccc([N+](=O)[O-])c4)CC[C@]23C)C(=O)O1`, the results for the IC50 in test [1] and in test [2] were 1.7 µM and 2.26 µM, respectively.

Consider `CCCCC(=O)[C@H]1CC[C@]2(C)[C@H]3CC[C@H]4[C@@H](CC[C@@H]4[C@@]4(O)C[C@@H](C=C(C)C)OC4=O)[C@]3(C)CC[C@H]2C1(C)C`, for which the results for the IC50 in test [1] and in test [2] were 4.14 µM and 11.8 µM, respectively.

Turning to `CCC(=O)[C@H]1CC[C@]2(C)[C@H]3CC[C@H]4[C@@H](CC[C@@H]4[C@@]4(O)C[C@@H](C=C(C)C)OC4=O)[C@]3(C)CC[C@H]2C1(C)C`, the IC50 in test [1] was found to be 4.6 µM; in test [2] it was 14.7 µM.

For the molecule `CC(C)=C[C@@H]1C[C@](O)([C@H]2CC[C@@H]3[C@@H]2CC[C@H]2[C@@]3(C)CC[C@H]3C(C)(C)[C@@H](OC(=O)c4ccc(C(=O)O)c([N+](=O)[O-])c4)CC[C@]23C)C(=O)O1`, the IC50 in test [1] is 0.5 µM; in test [2], 1.22 µM.

On to `CC(C)=C[C@@H]1C[C@](O)([C@H]2CC[C@@H]3[C@@H]2CC[C@H]2[C@@]3(C)CC[C@H]3C(C)(C)C(=O)CC[C@]23C)C(=O)O1`, for which the figures for the IC50 in test [1] and in test [2] were 13.1 µM and 34.1 µM, respectively.

For `CC(C)=C[C@@H]1C[C@](O)([C@H]2CC[C@@H]3[C@@H]2CC[C@H]2[C@@]3(C)CC[C@H]3C(C)(C)C(NCc4ccc([N+](=O)[O-])cc4)CC[C@]23C)C(=O)O1` (some centres undefined), the half-maximal inhibitory concentration (IC50) in test [1] turned out to be 6.58 µM.

`CC(C)=C[C@@H]1C[C@](O)([C@H]2CC[C@@H]3[C@@H]2CC[C@H]2[C@@]3(C)CC[C@H]3C(C)(C)[C@@H](OC(=O)c4ccccc4[N+](=O)[O-])CC[C@]23C)C(=O)O1`: the 50% inhibitory concentration (IC50) in test [1] stood at 1.96 µM; in test [2], 3.38 µM.

In the case of `CC(C)=C[C@@H]1C[C@](O)([C@H]2CC[C@@H]3[C@@H]2CC[C@H]2[C@@]3(C)CC[C@H]3C(C)(C)[C@@H](OC(=O)c4ccc([N+](=O)[O-])cc4[N+](=O)[O-])CC[C@]23C)C(=O)O1`, the IC50 was 1.62 µM in test [1] and 2.87 µM in test [2].

As to `CC(C)=C[C@@H]1C[C@](O)([C@H]2CC[C@@H]3[C@@H]2CC[C@H]2[C@@]3(C)CC[C@H]3C(C)(C)[C@@H](OC(=O)c4ccccn4)CC[C@]23C)C(=O)O1`, the IC50 was determined as 2.36 µM in test [1] and 5.14 µM in test [2].

As to `COc1ccc(C(=O)O[C@H]2CC[C@]3(C)[C@H]4CC[C@H]5[C@@H](CC[C@@H]5[C@@]5(O)C[C@@H](C=C(C)C)OC5=O)[C@]4(C)CC[C@H]3C2(C)C)cc1`, the results for the concentration for half-maximal inhibition (IC50) in test [1] and in test [2] were 2.61 µM and 3.9 µM, respectively.

On to `CC(=O)O[C@H]1CC[C@]2(C)[C@H]3CC[C@H]4[C@@H](CC[C@@H]4[C@@]4(O)C[C@@H](C=C(C)C)OC4=O)[C@]3(C)CC[C@H]2C1(C)C`, for which, in test [1], the IC50 is 12.7 µM.

For `COc1ccc(CNC2CC[C@]3(C)[C@H]4CC[C@H]5[C@@H](CC[C@@H]5[C@@]5(O)C[C@@H](C=C(C)C)OC5=O)[C@]4(C)CC[C@H]3C2(C)C)cc1` (some centres undefined), the inhibition in test [3] stood at 24%.

For the molecule `CC(C)=C[C@@H]1C[C@](O)([C@H]2CC[C@@H]3[C@@H]2CC[C@H]2[C@@]3(C)CC[C@H]3C(C)(C)[C@@H](OC(=O)c4cccc(C(=O)O)c4)CC[C@]23C)C(=O)O1`, the IC50 in test [1] is 0.33 µM; in test [2], 1.62 µM. Further, the Ratio IC50 in test [4] stood at 4.9.

For the molecule `CC(C)=C[C@@H]1C[C@](O)([C@H]2CC[C@@H]3[C@@H]2CC[C@H]2[C@@]3(C)CC[C@H]3C(C)(C)[C@@H](OC(=O)c4ccc(C(=O)O)cc4)CC[C@]23C)C(=O)O1`, the IC50 in test [1] is 0.27 µM; in test [2], 0.97 µM.

Turning to `COc1cccc(C(=O)O[C@H]2CC[C@]3(C)[C@H]4CC[C@H]5[C@@H](CC[C@@H]5[C@@]5(O)C[C@@H](C=C(C)C)OC5=O)[C@]4(C)CC[C@H]3C2(C)C)c1`, the IC50 in test [1] worked out at 2.08 µM; in test [2], 12 µM.

For the molecule `CC(C)=C[C@@H]1C[C@](O)([C@H]2CC[C@@H]3[C@@H]2CC[C@H]2[C@@]3(C)CC[C@H]3C(C)(C)[C@@H](O)CC[C@]23C)C(=O)O1`, the IC50 in test [1] is 11.3 µM; in test [5] it was 15.7 µM.

Consider `CC(C)=C[C@H]1C[C@@](O)([C@H]2CC[C@@H]3[C@@H]2CC[C@H]2[C@@]3(C)CC[C@H]3C(C)(C)[C@@H](O)CC[C@]23C)C(=O)O1`, for which the values for the IC50 in test [1] and in test [5] were 9.6 µM and 5.3 µM, respectively.

In test [1], `CC(C)=C[C@@H]1C[C@](O)([C@H]2CC[C@@H]3[C@@H]2CC[C@H]2[C@@]3(C)CC[C@H]3C(C)(C)C(NCc4cc(F)cc(F)c4)CC[C@]23C)C(=O)O1` (some centres undefined) yielded an IC50 of 11.6 µM.

The values above are taken from ChEMBL document CHEMBL1165949, “Dammaranes from Gynostemma pentaphyllum and synthesis of their derivatives as inhibitors of protein tyrosine phosphatase 1B” (Bioorg Med Chem, 2010).
